Results taken from ChEMBL document CHEMBL4513216, “Probing the Open Global Health Chemical Diversity Library for Multistage-Active Starting Points for Next-Generation Antimalarials” (ACS Infect Dis, 2020).

Assay: Toxicity liver stage against HepG2, at 10uM
Assay type: cell-based
Design: test concentration 10 uM, cell line HepG2-A16-CD81EGFP
Conditions: human, HepG2-A16-CD81EGFP cells; read-out: INHIBITION
Method in brief: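 Uninfected HepG2-A16-CD81EGFP cells, 3 × 10^3 per well, 1536-well, plated on prespotted compound at 10 μM final, parasite-free screening media added to match infected plates; puromycin 10 μM positive, DMSO 0.5% negative; run in parallel with 48 h PbLuc assay at 37 °C, 5% CO2; viability by CellTiter-Glo luminescence, normalized to controls.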

| SMILES | cytotoxicity at 10 µM |
| --- | --- |
| CC(=O)N1CC2(CCCC2)c2ccccc21 | 0.83% |
| O=C1CCCc2nccc(-c3ccccc3)c21 | 3.15% |
| C[C@@H](NC(=O)c1cccnc1)c1onc(-c2ccccc2)c1C(=O)O | 10.1% |
| COc1ccc2c(c1)nc1n2[C@@H](CNC(=O)c2ccccn2)COC1 | -3.03% |
| Oc1ccc([C@H]2Oc3cc(O)cc(O)c3C[C@@H]2O)cc1 | 4.94% |
| N#Cc1ccc(OC2CCN(C(=O)c3ccccc3Cl)CC2)nc1 | 3.93% |
| CCN1C(=O)CCC12CCN(S(=O)(=O)c1ccc(C#N)cc1)CC2 | 1.82% |
| COc1cccc(N2CC3(CCN(c4ccc(C)nn4)C3)CC2=O)c1 (centres undefined) | 6.62% |
| Cc1noc(C2CCC3(CCN(C(=O)c4cc(C5CC5)on4)CC3)O2)n1 (centres undefined) | 3.1% |
| O=C(NCc1ccco1)[C@@]12CCO[C@@H]1CCN(Cc1nccs1)C2 | 14.6% |
| CCN(C)c1ncnc2c1CCN(C(=O)N1CCOCC1)CC2 | 0.223% |
| Cc1cc(C(=O)N2C[C@@H]3COC[C@]3(c3nnc(C)o3)C2)on1 | -0.505% |
| Cc1occc1C(=O)N1CCn2cnc(COCC3CC3)c2C1 | -6.4% |
| CN(C(=O)Cn1nc(-c2ccccc2F)ccc1=O)C1CCS(=O)(=O)C1 (centres undefined) | 2.21% |
| COc1ccc(N2CCN(C(=O)Cn3nc(C)c(Cl)c3C)CC2)cc1 | 1.58% |
| Cc1nc(N2CCN(C(=O)c3ccco3)CC2)c2c(n1)c(C)nn2C | 12.1% |
| CCc1noc(C2CCCCN2C(=O)c2ccc3c(c2)OCO3)n1 (centres undefined) | 1.75% |
| CN(C)c1nccc(C2CN(c3cnccn3)CCO2)n1 (centres undefined) | 7.95% |
| Cc1nccc(CN2Cc3nccn3CC2c2ccccc2)n1 (centres undefined) | 3.1% |
| CN1CCOC(C)(C(=O)Nc2nc(C(C)(C)C)cs2)C1 (centres undefined) | 6.52% |
| Cc1nn(C)cc1S(=O)(=O)N[C@@H]1CCC[C@@H](n2ccnc2)[C@@H]1O | 0.651% |
| CC(C)N1CC[C@@](C)(O)[C@H](n2ccc(=O)[nH]c2=O)C1 | 6.61% |

| SMILES | cytotoxicity at 10 µM |
| --- | --- |
| COc1ccc(-c2cnc(N(C)C)nc2C2CN(C(C)=O)CCO2)cc1 (centres undefined) | -31.9% |
| COc1cccc(CN2CCC(c3nn(CCN)c4nccnc34)C2)c1 (centres undefined) | -24.7% |
| CN(C)C(=O)CN1CCCC1c1nccnc1Nc1ccccn1 (centres undefined) | -15% |
| COC(=O)Nc1cccc(C(=O)N(C)Cc2cccc(O)c2)c1 | -5.88% |
| CCN(CC)CCCNC(=O)Nc1c(C)cccc1C(C)C | -0.847% |
| NC(=O)c1ccc(NC2CCOC3(CCCC3)C2)nn1 (centres undefined) | -3.13% |
| COc1cccc(-c2n[nH]cc2CNC2CCCN(C)C2)c1 (centres undefined) | -8.86% |
| COC(=O)c1cc(CN2CCC(c3noc(C)n3)CC2)c(C)s1 | -7.12% |
| Cc1ccc(CN(CC(=O)NCC2CCOC2)c2ccc(F)cc2)o1 (centres undefined) | 9.83% |
| COc1c(NS(=O)(=O)c2cc(C)ccc2C)c(C)nn1C | 0.259% |
| Cc1cc(CN(CC(N)=O)CC(C)C)no1 | 3.72% |
| Cc1nc(-c2nnc[nH]2)sc1C(=O)N1CCCC(C(F)(F)F)C1 (centres undefined) | 7.59% |
| CN(C)c1cc(C(=O)Nc2ccccc2C(=O)NC(C)(C)C)ccn1 | 2.46% |
| Cc1cc(CN2CCN(C(=O)c3ccc(=O)n(C)c3)CC2)no1 | -8.07% |
| COC(=O)COc1nc(C(C)C)no1 | -6.22% |
| NC(=O)CCn1ccc(NC(=O)c2ccc(Br)o2)n1 | -1.39% |
| C1CCC(CNC2CCCN(Cc3noc(C4CC4)n3)C2)C1 (centres undefined) | -2.34% |
| CN1CCCN(C(=O)NCc2ccccc2Cn2cncn2)CC1 | 3.58% |
| Cc1nn(C(C)C)c(C)c1NC(=O)c1cccnc1 | -1.57% |
| Cc1nc(C)n(CC2CN(CCCc3ccccc3)CCO2)n1 (centres undefined) | 2.89% |
| Cc1cccn2cc(CN3CCCC(O)C3)nc12 (centres undefined) | 2.25% |
| COC(=O)CN(C(=O)c1cc(C(C)C)no1)c1cccc(F)c1 | 11.3% |

| SMILES | cytotoxicity at 10 µM |
| --- | --- |
| Cc1cc(C)cc(OCCN(C)Cc2ccc(S(=O)(=O)N(C)C)o2)c1 | 8.2% |
| CC(c1nc(C(C)(C)C)no1)S(=O)(=O)CC(=O)N(C)C (centres undefined) | -0.0515% |
| Cc1ccc2nc(CNc3ccccc3C(=O)NC3CC3)cn2c1 | 3.16% |
| O=C(Cc1cccs1)NC1(C(=O)NCC2CC2)CCCC1 | 4.19% |
| COc1c(C)cnc(CN(C)C2CCN(C3CCOCC3)CC2)c1C | -17.7% |
| CS(=O)(=O)Cc1nc(CN2CCOc3ccccc3C2)cs1 | 5.81% |
| Cc1cnccc1NC(=O)CCc1ccsc1 | -3.51% |
| Cn1cccc1C(=O)NC[C@H]1C[C@@H]2CN(C(=O)c3ccco3)C[C@@H]2O1 | -105% |
| CC(=O)N1CCCC2(CCN(c3nncs3)C2)C1 (centres undefined) | -103% |
| CN1CCN(CC2CC2)C(=O)c2cnc(N3CCCCC3)nc21 | 4.84% |
| Cc1cc(C2CCCN2C(=O)CN2CC3(CCNCC3)OC2=O)on1 (centres undefined) | 16.4% |
| O=C1CSc2ccccc2N1Cc1noc(C2CCCO2)n1 (centres undefined) | 8.35% |
| CCn1nc(CC(C)C)cc1C(=O)NCCS(=O)(=O)N(C)C | 11.2% |
| CC(C)(C)c1ccn(C2(C(=O)O)CCN(c3ncccc3C#N)CC2)n1 | -7.6% |
| O=C(NCCc1c[nH]cn1)c1ccc(S(=O)(=O)NC2CCCC2)cc1 | -7.2% |
| CN(Cc1nccs1)c1nccc(N2CCN[C@H]3CS(=O)(=O)C[C@H]32)n1 | -5% |
| CSc1nccc(N2CCC(=O)N(CC3CC3)C(C(C)C)C2)n1 (centres undefined) | -2.02% |
| Cc1cc(C)n(CCCN(CCN2CCOCC2)Cc2ccco2)n1 | 8.97% |
| NCC1CN(c2nc(-c3cccnc3)nc3c2CCNCC3)CCO1 (centres undefined) | -17.6% |
| c1ccc(CCN2CCN(C3CCOC4(CCOCC4)C3)CC2)nc1 (centres undefined) | 2.1% |
| c1cncc(C(Cn2cnnc2)N2CCOCC2)c1 (centres undefined) | -5.11% |
| CSc1ccc(-c2nc(CN3CCNCC3C)c(C)o2)cc1 (centres undefined) | -5.58% |

| SMILES | cytotoxicity at 10 µM |
| --- | --- |
| CC(C)[C@@H]1CN(C(=O)CN(C)Cc2ccc(F)cc2)C[C@H]1C(=O)O | 1.74% |
| Nc1nc(CC(=O)N2CCCC(CCc3cccc(F)c3)C2)cc(=O)[nH]1 (centres undefined) | -6.12% |
| Cc1nonc1OCCNC(=O)COc1ccc(Cl)cc1Cl | 3.95% |
| Cc1n[nH]c(CCC(=O)N2CCOC(Cc3ccccc3)C2)c1C (centres undefined) | -44.1% |
| COCCn1ccnc1C1CCN(C(=O)CSc2nnc(C)s2)CC1 | 5.4% |
| O=C(c1cc[nH]n1)N1CCC(c2nccn2Cc2ccncc2)CC1 | 0.216% |
| CCN(Cc1ccc(O)c(C(=O)O)c1)CC1CCOCC1 | -5.24% |
| Cn1ncc(NC(=O)Cn2ccc(-c3cccc(F)c3)n2)n1 | 1.73% |
| COCC(=O)N1CCC(C(=O)Nc2ccc(S(N)(=O)=O)cc2)CC1 | -1.47% |
| CC(C)c1ccnc(N[C@H]2COC[C@@H]2N2CCCC2)n1 | -4.48% |
| CN1CC(c2ccccc2)CC12CCN(C(=O)c1ccncc1)CC2 (centres undefined) | -7.96% |
| Cc1n[nH]c(C)c1-c1cc(-c2ccc[nH]2)nc(N)c1C#N | 12.4% |
| Cc1nc(CN2CCN(c3ccc4nncn4n3)C(C)C2)oc1C (centres undefined) | -2.91% |
| Cc1cc(C(=O)N2CCCC2)ccc1NCC(=O)N1CCOCC1 | -5% |
| CC(C)OCCCNC(=O)CS(=O)(=O)Cc1ccc(C(C)C)cc1 | 0.239% |
| O=C(CCNC(=O)C1CCCC1)NCc1ccccc1Cn1ccnc1 | -2.74% |
| Cn1ccnc1CN1CCN(CCOc2ccccc2F)CC1 | -10.9% |
| O=C(NCCNc1ccccn1)Nc1cc(C(F)(F)F)c[nH]c1=O | -16.5% |
| O=C(NCCC1=CCCCC1)Nc1cc(C(F)(F)F)c[nH]c1=O | -8.39% |
| CCc1n[nH]c(C2CN(C(=O)CCc3cscn3)CCO2)n1 (centres undefined) | -8.42% |
| Cc1nnc(N2CCOC(C)C2)c(C#N)c1C (centres undefined) | -11.7% |
| CC(C)c1cc(NC(=O)CN2CCn3c(nnc3C3CC3)C2)on1 | -14.1% |

| SMILES | cytotoxicity at 10 µM |
| --- | --- |
| Cc1nc(C)n(CC2CCCN(CC(=O)N3CCCC3)C2)n1 (centres undefined) | -8.31% |
| CC(Cc1cccs1)C(=O)NCc1cccc(N2CCCC2=O)c1 (centres undefined) | 2.4% |
| CC1CN(C(=O)NCCCn2cncn2)CCO1 (centres undefined) | -6.82% |
| Cn1ccnc1C1(O)CCN(C(=O)Cc2ccccc2)CC1 | 5.09% |
| Cc1ncc2c(n1)C1(CCN(C(=O)C3CC3)CC1)OCC2 | 6.02% |
| Cc1cc(C)nc(N2CCN(Cc3nccn3C)CC2)n1 | -20.9% |
| Fc1cccnc1O[C@@H]1CC[C@H]2[C@H]1OCCN2Cc1nccs1 | 4.93% |
| O=C(c1cnccn1)N1CCO[C@H]2[C@H](OCc3cccnc3)CC[C@@H]21 | -9.45% |
| Cc1cccc(CN2CC3(CCN(S(=O)(=O)C4CC4)CC3)OCC2=O)n1 | -3.27% |
| CCc1nc2ccccc2c(=O)n1CC1(O)CCN(C(=O)COC)CC1 | -2.76% |
| COCCC(=O)N1CCN(CC(C)C)c2nc(C)ccc2C1 | 11.3% |
| CC(C)NC(=O)[C@H]1C[C@@H]2[C@@H](C1)OCCN2Cc1ccco1 | 4.08% |
| C1CC(CO[C@@H]2CC[C@H]3[C@H]2OCCN3CC2CCOCC2)CCO1 | 13.7% |
| COc1ccc(CN2CCOC3(CCCN(C(C)=O)C3)C2)cc1 (centres undefined) | 3.88% |
| Fc1ccc(CN2CCOCC3(CCN(Cc4nccs4)C3)C2)cc1 (centres undefined) | 4.23% |
| O=C(CN1CCCC1=O)N1CCC(O)(Cn2ccc3ccncc32)CC1 | -5.55% |
| CO[C@H]1CCN(Cc2cnn(C)c2)[C@@H]2CN(Cc3ccncc3)C[C@H]12 | 2.29% |
| O=C(N1CCCO1)[C@]12COC[C@H]1CN(Cc1nccs1)C2 | 9.31% |
| Cc1ncc2c(c1C(=O)O)CCN(c1ncc(F)cn1)C2 | -2.19% |
| Cc1ncc(CN2C[C@H]3CC(OCc4ccccc4)C[C@H]3C2)cn1 (some centres undefined) | -24.3% |
| CCOC(=O)Cn1c(=O)[nH]c2cn(-c3ccccc3)c(=O)n21 | 0.379% |
